From paper PMC5221799 (International Journal of Nanomedicine, 2016)
Like-named read-outs stand apart in the source and are kept apart here.

How the values were obtained:
MCF7/ADR cells = assay: Annexin V-FITC/propidium iodide apoptosis assay by flow cytometry; type: cell-based, human; settings: 48 hours of incubation, Dox 20 μM
How it was run: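 MCF7/ADR cells (DMEM, 10% FBS; resistance kept with 1 μg/mL Dox, withdrawn 1 week before use) seeded at 10^5 cells/well and left 24 h. Treated with free Dox or nanoparticles (Dox 20 μM and/or anti-miR21 213.3 nM) for 48 h. Cells were washed, trypsinised, and stained with annexin V–FITC/PI for 15 min at room temperature in the dark, then analysed by flow cytometry. Untreated cells served as blanks; three repeats.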

[1] = tested on: MCF7/ADR (Dox-resistant) cells; assay: CCK-8 cytotoxicity assay in MCF7/ADR cells; type: cell-based, human; settings: for IC50: read-out: IC50 of Dox or equivalent NLS-Dox, MCF7/ADR cells, CCK-8, mean ± SD (n=5)
How it was run: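 CCK-8 assay in MCF7 and MCF7/ADR cells (Dox withdrawn from resistant line 1 week prior). Cells seeded at 0.5×10^4/well, grown overnight, then exposed to a concentration range for 48 or 96 h. CCK-8 was added for 1 h at 37°C and A450 read. Viability = (Asample−Ablank)/(Anon-treated−Ablank)×100%. n=5.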

MCF7/ADR xenografts = assay: In vivo antitumor efficacy in MCF7/ADR xenografts; set-up: species or system BALB/c nude mice; settings: tail vein every 3 days five times, n=6

Structure (SMILES): COc1cccc2c1C(=O)c1c(O)c3c(c(O)c1C2=O)C[C@@](O)(C(=O)CO)C[C@@H]3O[C@H]1C[C@H](N)[C@H](O)[C@H](C)O1 [Free Dox, doxorubicin]
- apoptotic cells (MCF7/ADR cells): 10.75%
- IC50 in MCF7/ADR cells relative to parent MCF7 cells ([1]; 48 hours incubation): over 20 fold
- IC50 ([1]; 48 hours): 49.4 ± 2.58 µM
- IC50 ([1]; 96 hours): 30 ± 1.46 µM
- effect on growth of MCF7/ADR xenografts (MCF7/ADR xenografts; free Dox 7.6 mg/kg): slight inhibitory effect
- body weight change of tumor-bearing mice (MCF7/ADR xenografts; measured for 3 weeks): significant weight loss
